Results from different studies.
Lines come from different studies, so protocols differ.

CCN1CCN(Cc2cc(NC(=O)c3ccc(C)c(-c4ccc5nc(NC(=O)C6CC6)cn5n4)c3)cc(C(F)(F)F)c2)CC1  AUC (Swiss mouse; plasma; intraperitoneal; 3 mg/kg): 1070 ng·h/mL
CC(C)(O)c1cn(-c2ccc(-c3cc(F)c(CO)c(S(C)(=O)=O)c3)cc2F)c(C(C)(C)c2c(Cl)cccc2Cl)n1  AUC (male C57BL/6 mouse; serum; oral; 10 mg/kg): 7.4 µM·h
Cc1ccc2cncc(N3CCc4c(cc(Cn5ccnc5)cc4-c4cn(C)nc4C(F)(F)F)C3=O)c2c1  AUC(0-inf) (male CD-1 mouse; plasma; oral; 50 mg/kg): 36300 ng·h/mL
CC(C)(O)c1cn(-c2ccc(-c3cccc(S(C)(=O)=O)c3)cc2)c(C(C)(C)c2ccccc2Cl)n1  AUC (male C57BL/6 mouse; serum; oral; 10 mg/kg): 57 µM·h
COC(=O)CN(CCCc1ccccc1)CC(=O)N[C@@H](Cc1c[nH]cn1)c1nc(C)no1  AUC (male C57BL/6 mouse; plasma; intraperitoneal; 30 mg/kg): 200 ng·h/mL
COc1ccc2nccc(N3CCc4c(cc(Cn5ccnc5)cc4-c4cn(C)nc4C(F)(F)F)C3=O)c2c1  AUC(0-inf) (male CD-1 mouse; plasma; intravenous; 3 mg/kg): 1840 ng·h/mL
CC1(C)c2nc(-c3ccc(F)cc3)c(Nc3ccc(F)cc3)n2CCN1C(=O)CN  AUC (mouse; plasma; oral; 2 mg/kg): 0.78 µM·h
CCc1cc(OC)c2nccc(N3CCc4c(cc(Cn5ccnc5)cc4-c4cn(C)nc4C(F)(F)F)C3=O)c2c1  AUC(0-inf) (male CD-1 mouse; plasma; intravenous; 3 mg/kg): 3330 ng·h/mL
Cc1nc(-c2cnc(NC(C)C)n(C)c2=O)ccc1Oc1ccnc(-c2cnn(C)c2)c1  AUC(0-inf) (female mouse; plasma; oral; 30 mg/kg; single dose): 285000 ng·h/mL
CC[C@H](C)[C@@H]1NC(=O)[C@@](C)(NC(=O)[C@H](CCCNC(=N)N)NC(=O)[C@H](CC(C)C)NC(=O)[C@@H](NC(=O)[C@H](CCC(N)=O)NC(=O)[C@H](CC(C)C)NC(C)=O)[C@@H](C)O)CCCC=CCCC[C@@](C)(C(=O)N[C@@H](CC(C)C)C(=O)N[C@@H](Cc2ccc3ccccc3c2)C(N)=O)NC(=O)[C@H](CCCNC(=N)N)NC(=O)[C@H](CCC(N)=O)NC1=O  AUC (male BALB/c mouse; plasma; intravenous; 5 mg/kg): 76 µM·h
Cc1noc([C@H](Cc2c[nH]cn2)NC(=O)CN(CCCc2ccccc2)CC(=O)O)n1  AUC (male C57BL/6 mouse; plasma; intraperitoneal; 30 mg/kg): 1900 ng·h/mL
OC[C@H]1O[C@@H](c2ccc(Cl)c(Cc3ccc(O[C@H]4CCOC4)cc3)c2)[C@H](O)[C@@H](O)[C@@H]1O  AUC (CD-1 mouse; plasma; intravenous; 5 mg/kg): 1450 ng·h/mL
CC(C)(C)c1ccc(O)c(CN(Cc2cc(C(C)(C)C)ccc2O)C2CCC(NC(N)=O)CC2)c1 (centres unmarked)  AUC(0-inf) (male C57BL/6 mouse; plasma; intraperitoneal; 5 mg/kg; single dose): 6180 ng·h/mL
NC[C@@H]1O[C@H](O[C@H]2[C@@H](O)[C@H](O[C@@H]3[C@@H](O)[C@H](N)C[C@H](N)[C@H]3O[C@H]3O[C@H](CO)[C@@H](O)[C@H](O)[C@H]3N)O[C@@H]2CO)[C@H](N)[C@@H](O)[C@@H]1O  AUC (male BALB/c mouse; plasma; intravenous; 15 mg/kg): 30600 ng·h/mL
